Reference: ChEMBL document CHEMBL3396991 (Eur J Med Chem, 2015)

Tests used:
[1] = molecular target: Kappa-type opioid receptor (Rattus norvegicus, UniProt P34975); assay: Displacement of [3H]U69593 from rat recombinant kappa opioid receptor expressed in CHO cells after 60 mins; type: cell-based
[2] = molecular target: Mu-type opioid receptor (Homo sapiens, UniProt P35372); assay: Displacement of [3H]diprenorphine from human recombinant mu opioid receptor expressed in HEK cells after 60 mins; type: cell-based, HEK293
Chain of Mu-type opioid receptor (P35372 whole entry): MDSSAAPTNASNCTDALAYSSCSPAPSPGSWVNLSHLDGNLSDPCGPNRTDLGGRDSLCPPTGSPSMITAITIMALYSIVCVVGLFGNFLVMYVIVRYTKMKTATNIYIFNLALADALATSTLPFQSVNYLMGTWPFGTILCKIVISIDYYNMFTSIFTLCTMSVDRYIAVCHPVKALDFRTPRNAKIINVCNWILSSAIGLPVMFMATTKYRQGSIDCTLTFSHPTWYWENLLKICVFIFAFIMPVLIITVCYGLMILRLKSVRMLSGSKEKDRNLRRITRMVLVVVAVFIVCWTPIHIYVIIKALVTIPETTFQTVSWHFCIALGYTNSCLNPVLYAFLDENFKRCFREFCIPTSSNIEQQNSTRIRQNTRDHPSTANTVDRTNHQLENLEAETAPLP

[3] = molecular target: Delta-type opioid receptor (Homo sapiens, UniProt P41143); assay: Displacement of [3H]DADLE from human recombinant delta opioid receptor expressed in HEK cells after 60 mins; type: cell-based, HEK293
Chain of Delta-type opioid receptor (P41143 whole entry): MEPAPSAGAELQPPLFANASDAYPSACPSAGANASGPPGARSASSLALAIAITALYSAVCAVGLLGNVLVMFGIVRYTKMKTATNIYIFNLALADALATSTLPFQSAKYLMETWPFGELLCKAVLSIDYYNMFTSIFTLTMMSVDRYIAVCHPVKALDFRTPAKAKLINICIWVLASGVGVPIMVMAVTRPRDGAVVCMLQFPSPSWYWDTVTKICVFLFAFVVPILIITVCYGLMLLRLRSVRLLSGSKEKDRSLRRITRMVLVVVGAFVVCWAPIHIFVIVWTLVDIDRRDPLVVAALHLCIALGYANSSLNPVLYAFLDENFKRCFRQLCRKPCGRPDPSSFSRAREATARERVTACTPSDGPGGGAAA

[4] = Selectivity ratio of Ki for human recombinant mu opioid receptor to Ki for rat recombinant kappa opioid receptor
[5] = Selectivity ratio of Ki for human recombinant delta opioid receptor to Ki for rat recombinant kappa opioid receptor
Outline: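 Ratio of DOR Ki to KOR Ki. […] Both assays in 50 mM Tris pH 7.4 at room temperature, eight concentrations.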

[6] = molecular target: Kappa-type opioid receptor (Homo sapiens, UniProt P41145); assay: Antagonist activity at kappa opioid receptor (unknown origin)
Chain of Kappa-type opioid receptor (Homo sapiens, UniProt P41145) (P41145 whole entry): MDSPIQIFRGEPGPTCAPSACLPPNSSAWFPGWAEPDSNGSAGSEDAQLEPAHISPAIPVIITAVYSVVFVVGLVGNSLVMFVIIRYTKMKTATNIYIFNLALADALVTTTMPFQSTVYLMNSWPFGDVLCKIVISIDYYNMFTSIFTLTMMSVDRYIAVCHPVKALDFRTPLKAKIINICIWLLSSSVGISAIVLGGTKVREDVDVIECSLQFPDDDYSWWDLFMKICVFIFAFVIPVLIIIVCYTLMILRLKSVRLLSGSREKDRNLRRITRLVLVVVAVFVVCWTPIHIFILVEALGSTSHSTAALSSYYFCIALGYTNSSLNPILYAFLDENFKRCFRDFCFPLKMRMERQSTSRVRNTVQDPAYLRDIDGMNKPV

[7] = organism: Homo sapiens; assay: Selectivity ratio of Ki for mu opioid receptor (unknown origin) to Ki for kappa opioid receptor (unknown origin)
Outline: (§1)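 Ratio of two Ki values from radioligand displacement. KOR: rat recombinant receptor in CHO cells, [³H]U69593 (1 nM), 60 min. MOR: human recombinant receptor in HEK cells, [³H]diprenorphine (0.4 nM), 120 min. Both in 50 mM Tris pH 7.4 at room temperature with eight test concentrations. Ki is the mean ± SD of at least three experiments.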

[8] = organism: Homo sapiens; assay: Selectivity ratio of Ki for delta opioid receptor (unknown origin) to Ki for kappa opioid receptor (unknown origin)
Outline: as §1, with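 “DOR:” for “MOR:”, “receptor, [³H]DADLE (0.5” for “receptor in HEK cells, [³H]diprenorphine (0.4”, “three independent” for “three”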

Chain of Kappa-type opioid receptor (Rattus norvegicus, UniProt P34975) (P34975 whole entry): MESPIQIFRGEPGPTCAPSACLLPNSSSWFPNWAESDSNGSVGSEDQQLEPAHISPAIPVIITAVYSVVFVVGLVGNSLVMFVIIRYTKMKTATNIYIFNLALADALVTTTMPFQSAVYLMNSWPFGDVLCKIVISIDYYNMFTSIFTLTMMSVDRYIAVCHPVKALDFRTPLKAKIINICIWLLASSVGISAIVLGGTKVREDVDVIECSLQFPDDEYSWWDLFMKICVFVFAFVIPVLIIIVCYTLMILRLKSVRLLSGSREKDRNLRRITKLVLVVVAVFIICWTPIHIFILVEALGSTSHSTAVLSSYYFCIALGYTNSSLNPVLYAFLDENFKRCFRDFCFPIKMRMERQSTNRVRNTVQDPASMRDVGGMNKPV

## CC(C)[C@@H](CN1CC[C@@](C)(c2cccc(O)c2)[C@@H](C)C1)NC(=O)[C@H]1Cc2ccc(O)cc2CN1 [JDTIC]
[1]
  Ki: 0.00032 µM

## CC(C)[C@@H](CN1CC[C@@](C)(c2cccc(O)c2)[C@@H](C)C1)NC(=O)[C@H]1Cc2ccc(OCCCF)cc2CN1
[1]
  Ki: 0.00819 µM
[2]
  Ki: 0.0575 µM
[3]
  Ki: 0.0729 µM
[4]
  Ratio Ki: 7
[5]
  Ratio Ki: 8.9

## Cc1cc(C)cc([C@@H]2CCCN2Cc2ccc(Oc3ccc(C(N)=O)cc3F)cc2)c1 [ATICAPRANT]
[6]
  Ki: 0.0008 µM
[7]
  Ratio Ki: 30
[8]
  Ratio Ki: 194

## CC(C)[C@@H](CN1CC[C@@](C)(c2cccc(O)c2)[C@@H](C)C1)NC(=O)[C@H]1Cc2ccc(O)cc2CN1CCCF
[1]
  Ki: 0.00162 µM
[2]
  Ki: 0.0196 µM
[3]
  Ki: 0.254 µM
[4]
  Ratio Ki: 12.2
[5]
  Ratio Ki: 159

## CC(C)[C@@H](CN1CC[C@@](C)(c2cccc(O)c2)[C@@H](C)C1)NC(=O)[C@H]1Cc2ccc(OCCF)cc2CN1
[1]
  Ki: 0.024 µM
[2]
  Ki: 0.0631 µM
[3]
  Ki: 0.0813 µM
[4]
  Ratio Ki: 2.6
[5]
  Ratio Ki: 3.4

## CC(C)[C@@H](CN1CC[C@@](C)(c2cccc(O)c2)[C@@H](C)C1)NC(=O)[C@H]1Cc2ccc(O)cc2CN1CCF
[1]
  Ki: 0.00551 µM
[2]
  Ki: 0.0132 µM
[3]
  Ki: 0.0728 µM
[4]
  Ratio Ki: 2.4
[5]
  Ratio Ki: 13.2
